The test system of this data set is MS2 coat protein. The experiment in a line: apparent Kd, MS2 coat protein; higher = weaker binding; RNA-MaP array; FMN 200 µM where present. An outline of the steps:
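Stalled E. coli RNA polymerase transcribed the designs on Illumina sequencing-chip clusters. SNAP-549-labelled MS2 coat protein was titrated from 0.7 or 1.5 nM, doubling to 3 µM, without and then with constant ligand, in 100 mM Tris-HCl pH 7.5, 80 mM KCl, 4 mM MgCl2, BSA, DTT, yeast tRNA and Tween-20. Per-cluster binding curves were fitted to green signal normalised to red-channel RNA signal and control-cluster median Fmax. The apparent Kd is the median of the filtered fits.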

[1] abbreviates: designed as: OFF switch for flavin mononucleotide, no ligand.
[2] abbreviates: ligand present: flavin mononucleotide, designed as: OFF switch for flavin mononucleotide.
Where [3] appears, read: designed as: ON switch for flavin mononucleotide, no ligand.
Setting [4] is: ligand present: flavin mononucleotide, designed as: ON switch for flavin mononucleotide.

What is called apparent Kd is a dissociation constant that holds for the conditions of the assay. Consider “GCUGACGAUGUAGGAUAUCUCGACGAUAAGUCGAGAGAAGGACAUGAGGAUCACCCAUGUACUCUAACGUCAGCGAGGAAACUC”, for which the “apparent Kd” value came to 17.2 nM under setting [1] and 18.5 nM under setting [2].

On to “CGAUUUUAUAGAGGAUAUGUUUAACAUGAGGAUCACCCAUGUGAGGUGGAAAUAUUUAAUUACAUACAGAAGGCUAUACAAUCG”, for which the “apparent Kd” value is 234 nM under setting [1] and 180 nM under setting [2].

For “GCGUCAGAAUUAAUUGUGACAGACAGAAGGCAAUAGUUCAUGUCAGACAUGAGGAUCACCCAUGUUGAGGAUAUGUAUUUACUC”, the “apparent Kd” value is, setting by setting: under setting [1], 7.54 nM; under setting [2], 8.35 nM.

Take “ACCUCACAUGAGGAUCACCCAUGUUAGGAUAUCUCGAUGCUCCGCGGGCGGGAGCAUCAGAGAAGGAACGUGCA”: the “apparent Kd” value reads like this: under setting [1], 20.1 nM; under setting [2], 21.8 nM.

Regarding “GACUGCCGAGGAUAUACAUGAGGAUCACCCAUGUGCUUCAGCAUUUUUUAAUGCAUGGGUAGAAGGCGGUAGUC”, the “apparent Kd” value was 32.6 nM under setting [1] and 68.5 nM under setting [2].

Consider “GGCCCACAUGAGGAUCACCCAUGUGAGGAUAUGUUAGUUUCGGCGAAAGCCGAAAUUAACAGAAGGCACAGGCC”, for which the “apparent Kd” value was determined as 11.7 nM under setting [1] and 13.6 nM under setting [2].

On to “GGCGGAGACGUUAACAUGAGGAUCACCCAUGUCGAAGGAGAUGAGGAUAUCGUAUACGAUGUAUAUGAGAAGGCAUGGUCUGCC”, for which the “apparent Kd” value by setting is: under setting [3], 32.8 nM; under setting [4], 11.3 nM.

On to “AAAACUGGAGGAUAUACAUGAGGAUCACCCAUGUGUGGGUAUACUGUGUCGGCGUCAGGUAGAAGGCCACAAAA”, for which the “apparent Kd” value runs as follows: under setting [1], 108 nM; under setting [2], 88.7 nM.

For the sequence “ACUAUAUAUGAGAAGGUGAAGUGGAAACAUGAGGAUCACCCAUGUAAUACGAAGCGUAUUUUUAUCAAGGAUAUCAUAUAUAGA”, the “apparent Kd” value is 10.2 nM under setting [3] and 8.02 nM under setting [4].

Turning to “UAAGCGCAGGAGAAGGGCACUGGACGCUCGCUACAUGAGGAUCACCCAUGUGCAGGAUAUCCGGCGCCACCCGCAAACUCGGUG”, the “apparent Kd” value was 15.8 nM under setting [1] and 72.1 nM under setting [2].

For the sequence “GAUCUCGUAGUGAGGAUAUUGCUCAUAGACAAUAGUAAGAAGGCACAUGAGGAUCACCCAUGUCGAGUGAGGUU”, the “apparent Kd” value was determined as 69.9 nM under setting [1] and 143 nM under setting [2].

With “UUCGUGCAGCUUUGCUGUACGCGUACAUGAGGAUCACCCAUGUAGGAUAUGGUAGGCCAAGCUUACUAGAAGGAUAUAGUGAUC”, the “apparent Kd” value is, setting by setting: under setting [1], 95.5 nM; under setting [2], 88.7 nM.

For “GCCAUCGCAUGAGGAUAUGGCACCGGUUCGGUGCCAGAAGGCAUGUCAAAUGACAUGAGGAUCACCCAUGUAGUUAAGAUGGCA”, the “apparent Kd” value is, setting by setting: under setting [3], 215 nM; under setting [4], 14.7 nM.

For “GGUGCGUUUGUGAGGAUAUGCUGGUCCUUGGAUCAGCAGAAGGCACAUGAGGAUCACCCAUGUGGUGUCGGUCC”, the “apparent Kd” value is 416 nM under setting [1] and 37.6 nM under setting [2].

“AGAUCCUGAGUCAGGAUAUAGAGACGGUAGUCGGGCUAGAAGGGACAUGAGGAUCACCCAUGUGGGUUCGGGCC”: the “apparent Kd” value is, setting by setting: under setting [1], 14.2 nM; under setting [2], 19.3 nM.

For “CCGGAAAUACAGGAUAUAGGAGUCAAUAGACUCCUAGAAGGGUAUACAUGAGGAUCACCCAUGUGUCCUACCGG”, the “apparent Kd” value by setting is: under setting [1], 35 nM; under setting [2], 35.6 nM.

On to “UAUUUAAGAGGAUAUACAUGAGGAUCACCCAUGUGUGUCUAUACGCGUGAUUUUUCAUGUAGAAGGCUUGGGUA”, for which the “apparent Kd” value reads like this: under setting [1], 160 nM; under setting [2], 60.5 nM.

On to “UGCAUGUAAGGAUAUGCAACCUGCGCUCAUUAGCAGGUCAAGCAGAAGGUACAUGAGGAUCACCCAUGUGUCCG”, for which the “apparent Kd” value reads like this: under setting [1], 31.2 nM; under setting [2], 156 nM.

“AAACAGGGAGGAUAUACAUGAGGAUCACCCAUGUUCGAGCGUCCUUGAACUACCUCAGGUAGAAGGCCCUAAUU”: the “apparent Kd” value came out at 372 nM under setting [1] and 112 nM under setting [2].

Regarding “ACAUGUACAGGAUAUACAUGAGUGAUACACGUAUUUCCACUACAUGAGGAUCACCCAUGUAGAAGGGUACAUGA”, the “apparent Kd” value under setting [1] was determined as 50.2 nM and the “apparent Kd” value under setting [2] is 19.5 nM.

These data come from the EternaBench riboswitch data.
